Measured values published in ChEMBL document CHEMBL1125290, “Bis basic substituted diaminobenzobisthiazoles as potential antiarthritic agents” (1992).
Several values for one entry are separate records, joined by “and”; a condition that tells them apart may be missing. Identical values can stand only once.

Key:
[1] = species: Rattus norvegicus; test: Antiinflammatory activity in D-adjuvant induced arthritis in rat measured by the change in body weight; format: functional; set-up: concentration or dose not given beside the values
[2] = system: Rattus norvegicus; test: Antiinflammatory activity against D-adjuvant arthritis in uninjected rat paw at the dose of 100 mg/kg by oral administration; format: functional
[3] = system: Rattus norvegicus; test: Antiinflammatory activity against carrageenan induced rat paw edema (CPE), dosed orally; format: functional
Summary of the method: (§1)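 Male Sprague–Dawley rats (150 ± 10 g), five per group. Compound or vehicle given orally in 0.5% methylcellulose 1 h before subplantar injection of 0.1 mL 1% carrageenan in saline into the right hind paw. Paw volume measured by mercury displacement before dosing and 3 h after carrageenan; the difference is the edema volume. ANOVA with Dunnett's t test.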

[4] = system: Rattus norvegicus; test: Antiinflammatory activity against D-adjuvant arthritis in injected rat paw at the dose of 100 mg/kg by oral administration; format: functional
[5] = system: Rattus norvegicus; test: Antiinflammatory activity dosed orally against D-adjuvant arthritis in rat.; format: functional
[6] = system: Rattus norvegicus; test: Antiinflammatory activity dosed orally against carrageenan induced rat paw edema(CPE); format: functional; summary of the method: as §1
[7] = system: Rattus norvegicus; test: Antiinflammatory activity against D-adjuvant arthritis in injected rat paw at the dose of 50 mg/kg by oral administration; format: functional
[8] = system: Rattus norvegicus; test: Antiinflammatory activity against D-adjuvant arthritis in uninjected rat paw at the dose of 50 mg/kg by oral administration; format: functional
Summary of the method: (§2)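 Rat developing adjuvant arthritis screen with oral dosing on a prophylactic protocol. Percent change in body weight versus untreated animals was recorded as a preliminary toxicity sign. Significance was assessed against controls by two-tailed Student's t test, p < 0.05.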

[9] = system: Mus musculus; test: Percent suppression of plaque forming cells in spleen cell suspension at a dose of 100 mg/kg, po. in AKR mice, p<0.05; format: functional
[10] = system: Mus musculus; test: Percent suppression of plaque forming cells in spleen cell suspension at a dose of 50 mg/kg, po. in AKR mice, p<0.05; format: functional
[11] = system: Mus musculus; test: Percent suppression of plaque forming cells in spleen cell suspension at a dose of 200 mg/kg, po. in AKR mice, p<0.05; format: functional
[12] = system: Rattus norvegicus; test: Antiinflammatory activity dosed orally against D-adjuvant arthritis in uninjected rat paw at 50 mg/kg; format: functional; settings: route oral
[13] = system: Rattus norvegicus; test: Antiinflammatory activity against D-adjuvant arthritis in uninjected rat paw at the dose of 10 mg/kg by oral administration; format: functional
[14] = system: Rattus norvegicus; test: Antiinflammatory activity against D-adjuvant arthritis in injected rat paw at the dose of 10 mg/kg by oral administration; format: functional
[15] = system: Rattus norvegicus; test: Antiinflammatory activity dosed orally against carrageenan induced rat paw edema(CPE).value in the parentheses is the dose(mg/kg).; format: functional; summary of the method: as §1
[16] = system: Rattus norvegicus; test: Antiinflammatory activity against D-adjuvant arthritis in uninjected rat paw at the dose of 5 mg/kg by oral administration; format: functional
[17] = system: Rattus norvegicus; test: Antiinflammatory activity against D-adjuvant arthritis in injected rat paw at the dose of 5 mg/kg by oral administration; format: functional
[18] = system: Rattus norvegicus; test: Antiinflammatory activity dosed orally against D-adjuvant arthritis in rat measured by the change in the weight of the body; format: functional
[19] = system: Rattus norvegicus; test: Antiinflammatory activity against D-adjuvant arthritis in injected rat paw at the dose of 25 mg/kg by oral administration; format: functional
[20] = system: Rattus norvegicus; test: Antiinflammatory activity against D-adjuvant arthritis in uninjected rat paw at the dose of 25 mg/kg by oral administration; format: functional
[21] = system: Rattus norvegicus; test: Antiinflammatory activity against D-adjuvant arthritis in injected rat paw at the dose of 1.0 mg/kg by oral administration; format: functional; summary of the method: as §2
[22] = system: Rattus norvegicus; test: Antiinflammatory activity against D-adjuvant arthritis in injected rat paw at the dose of 2.5 mg/kg by oral administration; format: functional
Summary of the method: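 Rats dosed orally in a developing adjuvant arthritis screen; swelling of the adjuvant-injected paw scored against untreated arthritic controls. Significance by two-tailed Student's t test, p < 0.05. Percent change in body weight versus untreated animals recorded as a preliminary toxicity indication.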

[23] = system: Rattus norvegicus; test: Antiinflammatory activity against D-adjuvant arthritis in uninjected rat paw at the dose of 1.0 mg/kg by oral administration; settings: read-out: Inhibition
[24] = system: Rattus norvegicus; test: Antiinflammatory activity dosed orally against D-adjuvant arthritis in injected rat paw at 50 mgKg; format: functional
[25] = system: Rattus norvegicus; test: Antiinflammatory activity dosed orally against D-adjuvant arthritis in uninjected rat paw at 100 mg/Kg; format: functional; settings: po
[26] = system: Rattus norvegicus; test: Antiinflammatory activity dosed orally against D-adjuvant arthritis in injected rat paw at 100 mg/Kg; format: functional; settings: po
[27] = system: Mus musculus; test: Percent suppression of plaque forming cells in spleen cell suspension at a dose of 125 mg/kg, po. in AKR mice; format: functional

CCN(CC)CC(=O)Nc1nc2c(cc(Cl)c3nc(NC(=O)CN(CC)CC)sc32)s1
Activity [1]: -58% | inhibition in vivo at 100 mg/kg [2]: 62% | Inhibition [3]: 35% | inhibition in vivo at 100 mg/kg [4]: 0%

CCN(CC)CCC(=O)Nc1nc2cc3nc(NC(=O)CCN(CC)CC)sc3cc2s1
Body weight change [5]: -5% | Inhibition [6]: 16% | inhibition in vivo at 50 mg/kg [7]: 29% | inhibition in vivo at 50 mg/kg [8]: 48%

CCN(CC)CCNc1nc2cc3nc(NCCN(CC)CC)sc3cc2s1
Activity [1]: 3% | inhibition in vivo at 100 mg/kg [2]: 0% | Inhibition [3]: 14% | inhibition in vivo at 100 mg/kg [4]: 33%

CCN(CC)CC(=O)Nc1nc2cc3nc(NC(=O)CN(CC)CC)sc3cc2s1
Activity [9]: 82% | Inhibition [3]: 9% | Activity [10]: 67% | Activity [11]: 83% | inhibition in vivo at 50 mg/kg [7]: 76% | inhibition in vivo at 50 mg/kg [8]: 98% | inhibition in vivo at 50 mg/kg [12]: 98%

Nc1nc2cc3nc(N)sc3cc2s1
Activity [1]: -20% | inhibition in vivo at 100 mg/kg [2]: 92% | Inhibition [3]: 60% | inhibition in vivo at 100 mg/kg [4]: 79%

CCN(CC)CC(=O)Nc1nc2c(Cl)c3nc(NC(=O)CN(CC)CC)sc3c(Cl)c2s1
Activity [1]: -33% | inhibition in vivo at 10 mg/kg [13]: 71% | Inhibition [3]: 19% | inhibition in vivo at 10 mg/kg [14]: 30%

CC1CCC(NCC(=O)Nc2nc3cc4nc(NC(=O)CNC5CCC(C)CC5)sc4cc3s2)CC1 (centres undefined)
Activity [1]: -4% | Inhibition [15]: 3% | inhibition in vivo at 50 mg/kg [7]: 21% | inhibition in vivo at 50 mg/kg [8]: 54%

CCN(CC)CC(=O)Nc1nc2cc3nc(NC(=O)CCl)sc3cc2s1
Body weight change [5]: -16% | Inhibition [6]: 25% | inhibition in vivo at 50 mg/kg [7]: 38% | inhibition in vivo at 50 mg/kg [8]: 0%

Nc1nc2cc3sc(N)nc3cc2s1
Activity [1]: -30% | inhibition in vivo at 10 mg/kg [13]: 100% | Inhibition [3]: 4% | inhibition in vivo at 10 mg/kg [14]: 88%

CN(CC(=O)Nc1nc2cc3nc(NC(=O)CN(C)C4CCCCC4)sc3cc2s1)C1CCCCC1.Cl.Cl
Activity [1]: -4% | inhibition in vivo at 100 mg/kg [2]: 27% | Inhibition [3]: 6% | inhibition in vivo at 100 mg/kg [4]: 32%

CCN(CC)CC(=O)Nc1nc2cc3sc(NC(=O)CN(CC)CC)nc3cc2s1.Cl.Cl
Activity [1]: -33% | Inhibition [3]: 9% | inhibition in vivo at 5 mg/kg [16]: 0% | inhibition in vivo at 5 mg/kg [17]: 11%

CCN(CC)C(C)C(=O)Nc1nc2cc3nc(NC(=O)C(C)N(CC)CC)sc3cc2s1.Cl.Cl (centres undefined)
Inhibition [6]: 0% | inhibition in vivo at 50 mg/kg [7]: 0% | inhibition in vivo at 50 mg/kg [8]: 0% | Activity [18]: -19%

CNc1nc2cc3nc(NC)sc3cc2s1.Cl.Cl
Activity [1]: -30% | inhibition in vivo at 25 mg/kg [19]: 71% | Inhibition [3]: 24% | inhibition in vivo at 25 mg/kg [20]: 100%

CCNCC(=O)Nc1nc2cc3nc(NC(=O)CNCC)sc3cc2s1.Cl.Cl
Activity [1]: -28% | inhibition in vivo at 25 mg/kg [19]: 79% | Inhibition [3]: 21% | inhibition in vivo at 25 mg/kg [20]: 100%

O=P1(N(CCCl)CCCl)NCCCO1 (centres undefined) [CYCLOPHOSPHAMIDE ANHYDROUS]
inhibition in vivo at 25 mg/kg [19]: 86% | Body weight change [5]: -19% | Inhibition [6]: 18% | inhibition in vivo at 25 mg/kg [20]: 100%

COc1ccc2c(c1)c(CC(=O)O)c(C)n2C(=O)c1ccc(Cl)cc1 [INDOMETHACIN]
Body weight change [5]: 18% and 28% | Inhibition [6]: 63% and 34% | inhibition in vivo at 1 mg/kg [21]: 61% | inhibition in vivo at 2.5 mg/kg [22]: 71% | inhibition in vivo at 1 mg/kg [23]: 69%

CCN(CC)CCOc1ccc2c(c1)C(=O)c1cc(OCCN(CC)CC)ccc1-2 [TILORONE]
Activity [1]: 10% | Inhibition [24]: 53% | inhibition in vivo at 100 mg/kg [25]: 45% | Inhibition [3]: 0% | inhibition in vivo at 100 mg/kg [26]: 59% | Activity [27]: 28%
